Assay results: ChEMBL document CHEMBL1140884, “Oligodeoxyribonucleotide-based antagonists for Toll-like receptors 7 and 9” (2009)
Active and inactive are the calls of the source. The calls are words filed in the database; no cut-off is given here.

Assays:
Format in all cases: functional, cell-based
[1] = target: T1, Toll-like receptor 9 (Mus musculus) (UniProt Q9EQU3); test: Agonist activity at mouse TLR9 expressed in HEK293 cells assessed as activation of NF-kappaB at 10 ug/mL by SEAP reporter gene assay
T1 sequence (whole entry): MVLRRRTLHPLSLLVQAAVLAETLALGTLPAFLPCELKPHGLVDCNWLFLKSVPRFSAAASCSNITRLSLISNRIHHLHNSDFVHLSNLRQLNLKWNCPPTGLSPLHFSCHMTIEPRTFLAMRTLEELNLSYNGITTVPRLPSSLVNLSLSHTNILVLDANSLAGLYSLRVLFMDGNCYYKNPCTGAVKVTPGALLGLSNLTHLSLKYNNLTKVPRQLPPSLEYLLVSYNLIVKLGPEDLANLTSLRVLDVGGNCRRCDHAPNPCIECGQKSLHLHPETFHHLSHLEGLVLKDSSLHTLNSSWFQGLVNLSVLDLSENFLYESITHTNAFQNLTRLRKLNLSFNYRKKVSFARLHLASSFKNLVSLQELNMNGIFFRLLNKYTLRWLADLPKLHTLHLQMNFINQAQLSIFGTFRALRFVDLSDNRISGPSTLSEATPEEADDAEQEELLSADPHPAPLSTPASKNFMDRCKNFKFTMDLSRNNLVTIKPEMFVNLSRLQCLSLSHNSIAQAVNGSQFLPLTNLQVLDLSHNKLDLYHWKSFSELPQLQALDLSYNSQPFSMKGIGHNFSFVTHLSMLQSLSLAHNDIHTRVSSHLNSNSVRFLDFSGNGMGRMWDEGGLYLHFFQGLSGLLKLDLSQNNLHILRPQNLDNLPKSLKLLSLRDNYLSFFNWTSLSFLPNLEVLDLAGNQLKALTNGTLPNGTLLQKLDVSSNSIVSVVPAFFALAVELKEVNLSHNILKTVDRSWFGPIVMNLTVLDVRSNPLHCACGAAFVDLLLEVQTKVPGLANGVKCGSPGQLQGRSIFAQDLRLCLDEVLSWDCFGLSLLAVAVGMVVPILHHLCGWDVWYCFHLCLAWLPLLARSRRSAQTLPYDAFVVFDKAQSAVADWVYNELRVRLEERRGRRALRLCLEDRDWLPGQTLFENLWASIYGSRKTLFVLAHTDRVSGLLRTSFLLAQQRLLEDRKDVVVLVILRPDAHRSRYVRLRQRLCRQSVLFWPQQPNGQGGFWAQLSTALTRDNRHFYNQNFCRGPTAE
Summary of the method: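 HEK293 cells stably expressing mouse TLR9 were transiently transfected with a SEAP reporter for 6 h. Compounds were added at 10 µg/mL for 18 h. SEAP was read with Quanti-Blue substrate and expressed as fold change in NF-κB activity.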

[2] = target: T1, Toll-like receptor 9 (Mus musculus); test: Antagonist activity at mouse TLR9 expressed in HEK293 cells assessed as inhibition of 5'-CTATCTGACGTTCTCTGT-3'-induced NF-kappaB activation by SEAP reporter gene assay
Summary of the method: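 Mouse TLR9-HEK293 cells were transfected with a SEAP reporter for 6 h. They were then stimulated for 18 h with agonist (0.25 or 0.5 µg/mL) plus increasing antagonist concentrations or set agonist:antagonist ratios. Quanti-Blue read-out, reported as % NF-κB activity with agonist alone as 100%.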

[3] = target: T1, Toll-like receptor 9 (Mus musculus); test: Agonist activity at TLR9 in mouse J774 cells assessed as of NF-kappaB activation
Summary of the method: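 Murine J774 macrophages grown in DMEM with 10% FBS and plated at 5×10^6 cells/well. Nuclear extracts taken 1 h after agonist addition. NF-κB detected by EMSA on native polyacrylamide gels with autoradiography.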

[4] = target: T1, Toll-like receptor 9 (Mus musculus); test: Antagonist activity at TLR9 in mouse J774 cells assessed as inhibition of 5'-TCTGACRTTCT-X-TCTTRCAGTCT-3'-induced NF-kappaB activation pretreated for 1 hr
Summary of the method: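 J774 cells at 5×10^6 cells/well were preincubated with antagonist for 1 h. Agonist was then added: TLR9 agonist 1 µg/mL, an RNA-based TLR7/8 agonist, or LPS 100 ng/mL. Antagonist was used at 5–40 µg/mL or at the indicated agonist ratios. Nuclear extracts were taken 1 h after agonist and analysed by EMSA.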

Activity [1]	Activity [2]	Activity [3]	Activity [4]	SMILES
Active	–	–	–	CO[C@@H]1[C@H](OP(=O)(S)OC[C@H]2O[C@@H](n3ccc(N)nc3=O)C[C@@H]2OP(=O)(S)OC[C@H]2O[C@@H](n3cc(C)c(=O)[nH]c3=O)C[C@@H]2OP(=O)(S)OC[C@H]2O[C@@H](n3ccc(N)nc3=O)C[C@@H]2OP(=O)(S)OC[C@H]2O[C@@H](n3cc(C)c(=O)[nH]c3=O)C[C@@H]2OP(=O)(S)OC[C@H]2O[C@@H](n3cnc4c(=O)[nH]c(N)nc43)C[C@@H]2OP(=O)(S)OC[C@H]2O[C@@H](n3cc(C)c(=O)[nH]c3=O)C[C@@H]2O)[C@@H](COP(=O)(S)O[C@H]2[C@@H](OC)[C@H](n3ccc(=O)[nH]c3=O)O[C@@H]2COP(=O)(S)O[C@H]2C[C@H](n3cnc4c(=O)[nH]c(N)nc43)O[C@@H]2COP(=O)(S)O[C@H]2C[C@H](n3ccc(N)nc3=O)O[C@@H]2COP(=O)(S)O[C@H]2C[C@H](n3cnc4c(N)ncnc43)O[C@@H]2COP(=O)(S)O[C@H]2C[C@H](n3cnc4c(=O)[nH]c(N)nc43)O[C@@H]2COP(=O)(S)O[C@H]2C[C@H](n3cc(C)c(=O)[nH]c3=O)O[C@@H]2COP(=O)(S)O[C@H]2C[C@H](n3ccc(N)nc3=O)O[C@@H]2COP(=O)(S)O[C@H]2C[C@H](n3cc(C)c(=O)[nH]c3=O)O[C@@H]2COP(=O)(S)O[C@H]2C[C@H](n3cnc4c(N)ncnc43)O[C@@H]2COP(=O)(S)O[C@H]2C[C@H](n3cc(C)c(=O)[nH]c3=O)O[C@@H]2COP(=O)(S)O[C@@H]2C[C@@H](n3ccc(N)nc3=O)O[C@H]2CO)O[C@H]1n1ccc(=O)[nH]c1=O (some centres not stated)
Active	inactive	–	–	Cc1cn([C@@H]2O[C@H](COP(=O)(S)O[C@H]3C[C@H](n4ccc(N)nc4=O)O[C@@H]3COP(=O)(S)O[C@H]3C[C@H](n4cc(C)c(=O)[nH]c4=O)O[C@@H]3COP(=O)(S)O[C@H]3C[C@H](n4ccc(N)nc4=O)O[C@@H]3COP(=O)(S)O[C@H]3C[C@H](n4cc(C)c(=O)[nH]c4=O)O[C@@H]3COP(=O)(S)O[C@H]3C[C@H](n4cc(C)c(=O)[nH]c4=O)O[C@@H]3COP(=O)(S)O[C@H]3C[C@H](n4cnc5c(=O)[nH]c(N)nc54)O[C@@H]3COP(=O)(S)O[C@H]3C[C@H](n4ccc(N)nc4=O)O[C@@H]3COP(=O)(S)O[C@H]3C[C@H](n4cnc5c(N)ncnc54)O[C@@H]3COP(=O)(S)O[C@H]3C[C@H](n4cnc5c(=O)[nH]c(N)nc54)O[C@@H]3COP(=O)(S)O[C@H]3C[C@H](n4cc(C)c(=O)[nH]c4=O)O[C@@H]3COP(=O)(S)O[C@H]3C[C@H](n4ccc(N)nc4=O)O[C@@H]3COP(=O)(S)O[C@H]3C[C@H](n4cc(C)c(=O)[nH]c4=O)O[C@@H]3COP(=O)(S)O[C@H]3C[C@H](n4cnc5c(N)ncnc54)O[C@@H]3COP(=O)(S)O[C@H]3C[C@H](n4cc(C)c(=O)[nH]c4=O)O[C@@H]3COP(=O)(S)O[C@@H]3C[C@@H](n4ccc(N)nc4=O)O[C@H]3CO)[C@@H](OP(=O)(S)OC[C@H]3O[C@@H](n4cnc5c(=O)[nH]c(N)nc54)C[C@@H]3OP(=O)(S)OC[C@H]3O[C@@H](n4cc(C)c(=O)[nH]c4=O)C[C@@H]3O)[C@H]2O)c(=O)[nH]c1=O (some centres not stated)
inactive	–	inactive	inactive	CO[C@@H]1[C@H](OP(=O)(S)OC[C@H]2O[C@@H](n3ccc(N)nc3=O)C[C@@H]2OP(=O)(S)OC[C@H]2O[C@@H](n3ccc(N)nc3=O)C[C@@H]2OP(=O)(S)OC[C@H]2O[C@@H](n3cc(C)c(=O)[nH]c3=O)C[C@@H]2OP(=O)(S)OC[C@H]2O[C@@H](n3cc(C)c(=O)[nH]c3=O)C[C@@H]2OP(=O)(S)OC[C@H]2O[C@@H](n3ccc(N)nc3=O)C[C@@H]2OP(=O)(S)OC[C@H]2O[C@@H](n3cc(C)c(=O)[nH]c3=O)C[C@@H]2OP(=O)(S)OC[C@H]2O[C@@H](n3ccc(N)nc3=O)C[C@@H]2OP(=O)(S)OC[C@H]2O[C@@H](n3cc(C)c(=O)[nH]c3=O)C[C@@H]2OP(=O)(S)OC[C@H]2O[C@@H](n3cnc4c(=O)[nH]c(N)nc43)C[C@@H]2OP(=O)(S)OC[C@H]2O[C@@H](n3cc(C)c(=O)[nH]c3=O)C[C@@H]2O)[C@@H](COP(=O)(S)O[C@H]2[C@@H](OC)[C@H](n3cnc4c(=O)[nH]c(N)nc43)O[C@@H]2COP(=O)(S)O[C@H]2C[C@H](n3cc(C)c(=O)[nH]c3=O)O[C@@H]2COP(=O)(S)O[C@H]2C[C@H](n3ccc(N)nc3=O)O[C@@H]2COP(=O)(S)O[C@H]2C[C@H](n3cc(C)c(=O)[nH]c3=O)O[C@@H]2COP(=O)(S)O[C@H]2C[C@H](n3cnc4c(N)ncnc43)O[C@@H]2COP(=O)(S)O[C@H]2C[C@H](n3cc(C)c(=O)[nH]c3=O)O[C@@H]2COP(=O)(S)O[C@@H]2C[C@@H](n3ccc(N)nc3=O)O[C@H]2CO)O[C@H]1n1cnc2c(N)ncnc21 (some centres not stated)
Active	–	–	–	Cc1cn([C@H]2C[C@H](OP(=O)(S)OC[C@H]3O[C@@H](n4ccc(N)nc4=O)C[C@@H]3OP(=O)(S)OC[C@H]3O[C@@H](n4cc(C)c(=O)[nH]c4=O)C[C@@H]3OP(=O)(S)OC[C@H]3O[C@@H](n4cnc5c(=O)[nH]c(N)nc54)C[C@@H]3OP(=O)(S)OC[C@H]3O[C@@H](n4cc(C)c(=O)[nH]c4=O)C[C@@H]3O)[C@@H](COP(=O)(S)O[C@H]3C[C@H](n4ccc(N)nc4=O)O[C@@H]3COP(=O)(S)O[C@H]3C[C@H](n4cc(C)c(=O)[nH]c4=O)O[C@@H]3COP(=O)(S)O[C@H]3C[C@H](n4cc(C)c(=O)[nH]c4=O)O[C@@H]3COP(=O)(S)O[C@H]3C[C@H](n4cnc5c(=O)[nH]c(N)nc54)O[C@@H]3COP(=O)(S)O[C@H]3C[C@H](n4ccc(N)nc4=O)O[C@@H]3COP(=O)(S)O[C@H]3C[C@H](n4cc(C)c(=O)[nH]c4=O)O[C@@H]3COP(=O)(S)O[C@H]3C[C@H](n4cnc5c(=O)[nH]c(N)nc54)O[C@@H]3COP(=O)(S)O[C@H]3C[C@H](n4cc(C)c(=O)[nH]c4=O)O[C@@H]3COP(=O)(S)O[C@H]3C[C@H](n4ccc(N)nc4=O)O[C@@H]3COP(=O)(S)O[C@H]3C[C@H](n4cc(C)c(=O)[nH]c4=O)O[C@@H]3COP(=O)(S)O[C@H]3C[C@H](n4cnc5c(N)ncnc54)O[C@@H]3COP(=O)(S)O[C@H]3C[C@H](n4cc(C)c(=O)[nH]c4=O)O[C@@H]3COP(=O)(S)O[C@@H]3C[C@@H](n4ccc(N)nc4=O)O[C@H]3CO)O2)c(=O)[nH]c1=O (some centres not stated)
